Hits are enriched below; roughly 4.6% of the tested compounds scored in any of these assays.
TAAR1 antagonist = human TAAR1 antagonists, primary screen, Fluo-8 calcium fluorescence, CHO RD-HGA16 cells. Trace amine-associated receptor 1 (Homo sapiens), Q96RJ0. hit rate 1.5% among 360,000. inhibition, % at 3 µM. AID 624466, 2012. antagonist;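 active means inhibition above a per-plate cutoff, the mean inhibition of test compounds on that plate plus 3 SD, cut at about 49% in these data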;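 further: 0% = DMSO plus EC80 beta-PEA response and 100% = DMSO alone without agonist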
Target sequence (Q96RJ0 whole entry, looked up): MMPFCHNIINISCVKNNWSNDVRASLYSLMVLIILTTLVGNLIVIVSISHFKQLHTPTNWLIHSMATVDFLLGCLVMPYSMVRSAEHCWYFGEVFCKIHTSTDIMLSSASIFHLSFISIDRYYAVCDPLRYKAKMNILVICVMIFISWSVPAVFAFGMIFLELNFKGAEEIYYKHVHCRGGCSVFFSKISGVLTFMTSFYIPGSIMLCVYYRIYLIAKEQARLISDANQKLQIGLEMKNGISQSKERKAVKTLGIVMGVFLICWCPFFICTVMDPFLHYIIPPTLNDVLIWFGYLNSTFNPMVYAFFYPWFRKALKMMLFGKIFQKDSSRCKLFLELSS
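Test system: RD-HGA16 CHO cells with stable hTAAR1 and Gα16 / Probe or stimulus: EC80 β-phenethylamine stimulus / Times: seeding 17-24 h prior, 75-min 37 °C, 30-min RT dye loading / Detection: Fluo-8 calcium-sensitive fluorescence / Read-out basis: % inhibition scaled between DMSO and EC80 PEA controls / Repeats: singlicate, one well per test compound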
OX1R antag-1 = OX1R (HCRTR1) antagonists, primary screen, fluorescence, CHO/OX1R cells, Fluo-8 calcium, orexin A. hit rate 0.43% among 330,000. Fluo-8 calcium fluorescence. Orexin/Hypocretin receptor type 1 (Homo sapiens), O43613. inhibition, % at 5 µM;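 active means inhibition above its plate's threshold, mean inhibition of all tested compounds on the plate plus 3 SD, cut at about 37% in these data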;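 further: 0% = orexin A challenge wells and 100% = SB-334867-A antagonist wells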
Target sequence (O43613 whole entry, looked up): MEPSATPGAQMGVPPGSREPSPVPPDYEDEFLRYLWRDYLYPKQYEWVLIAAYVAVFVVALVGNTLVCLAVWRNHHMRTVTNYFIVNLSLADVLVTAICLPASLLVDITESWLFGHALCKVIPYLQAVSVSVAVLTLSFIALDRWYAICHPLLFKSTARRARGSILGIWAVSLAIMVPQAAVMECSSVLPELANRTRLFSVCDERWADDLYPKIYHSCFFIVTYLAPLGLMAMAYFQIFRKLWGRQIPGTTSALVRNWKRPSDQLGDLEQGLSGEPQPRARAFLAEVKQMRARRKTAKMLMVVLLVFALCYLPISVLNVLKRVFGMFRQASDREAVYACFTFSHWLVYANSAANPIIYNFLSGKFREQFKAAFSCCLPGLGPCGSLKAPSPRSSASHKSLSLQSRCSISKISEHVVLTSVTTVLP
CHO parental Ca = ATP-evoked calcium signal inhibitors, parental CHO, primary screen, counter-screen for OX1R antagonist project, cell-based, fluorescence, Fluo-8 calcium dye. parental CHO-K1, ATP-induced calcium, Fluo-8 fluorescence. inhibition, % at 5.6 µM. hit rate 0.63% among 330,000;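 active means inhibition above that plate's mean sample inhibition plus 3 SD, cut at about 26% in these data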;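 further: 0% = ATP-challenged DMSO wells and 100% = DMSO wells without ATP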
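Measured by: calcium-sensitive Fluo-8 fluorescence / Test system: CHO parental line / Controls: ATP-challenged DMSO wells low, unchallenged DMSO wells high / Measure: % inhibition / Compound: single nominal dose of 5.6 µM per compound / Replicates: single well per compound, no replicates / Reagent: ATP as calcium-mobilizing challenge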
OX1R antag-2 = antagonists of human orexin 1 receptor (OX1R); Orexin/Hypocretin receptor type 1 (Homo sapiens), O43613; inhibition, % at 6.6 µM; AID 485270, 2010; OX1R-expressing cells, FRET antagonist read-out; hit rate 1.8% among 330,000; in the data active means inhibition mostly above about 38%, no sharp cut-off; inactive means mostly below about 40%;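 further: 0% = agonist challenge alone and 100% = reference antagonist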
GPR7 antagonist = GPR7 receptor antagonists, primary screen, cell-based, fluorescence, single concentration; Neuropeptides B/W receptor type 1 (Homo sapiens), P48145; GPR7-expressing cells, fluorescence antagonist assay; inhibition, % at 4.4 µM; hit rate 1.1% among 290,000; AID 1861, 2009; in the data active means inhibition above about 16%, passing the limit was not always enough;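 further: cells stimulated with the agonist NPW; 0% = agonist with vehicle and 100% = vehicle without agonist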
TAAR1 agonist = human TAAR1 agonists, primary screen, Fluo-8 calcium fluorescence, CHO RD-HGA16 cells. hit rate 0.99% among 360,000. vehicle wells 0%, saturating PEA agonist 100%. activation, % at 3 µM. Trace amine-associated receptor 1 (Homo sapiens), Q96RJ0;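 active means activation above the mean activation of all test compounds in the run plus 3 SD, cut at about 38% in these data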
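test system = CHO RD-HGA16 cells carrying human TAAR1 plus Gα16 | schedule = 17-24 h seeding, 75 min 37 °C dye, 30 min RT | compound dosing = 3 µM single concentration | control set = DMSO and PEA EC100 | replicates = n 1 | signal = Fluo-8 fluorescence, 5 s baseline then 140 s kinetic read | measure = percent activation vs PEA EC100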
GPR7 antag conf = GPR7 receptor antagonists, confirmation, cell-based, fluorescence, single concentration; shares compounds with GPR7 antagonist; GPR7-expressing cells, calcium fluorescence antagonist mode; inhibition, % at 4.4 µM; hit rate 52% among 2,400; AID 1952, 2009; in the data active means inhibition above about 24%;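 further: stimulated with the GPR7 agonist NPW; 0% = agonist plus vehicle and 100% = vehicle alone without agonist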
MCHR1 antagonist = MCHR1 antagonists in cells, counter-screen for GPR7 antagonist project, cell-based, fluorescence, human | hit rate 62% among 2,400 | AID 2148, 2009 | MCHR1-expressing cells, fluorescence antagonist assay | shares compounds with GPR7 antagonist | inhibition, % at 4.4 µM; in the data active means inhibition above about 22%;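 further: 0% = vehicle with agonist and 100% = vehicle without agonist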
Active calls of the source: *.

`CCOc1c(C(N)=O)cc([N+](=O)[O-])cc1[N+](=O)[O-]` gave TAAR1 antagonist -9.4, OX1R antag-1 0.1, CHO parental Ca -5.0, OX1R antag-2 34.0, GPR7 antagonist -4.2 and TAAR1 agonist 0.9.
For COCCNC(=O)Cn1c(=O)n(CCCCCC(=O)NCc2ccc3c(c2)OCO3)c(=O)c2sccc21 the results were OX1R antag-1 -13.2, CHO parental Ca -13.4, OX1R antag-2 6.6, GPR7 antagonist 29.4*, GPR7 antag conf -6.6 and MCHR1 antagonist -3.5.
For O=C(N[C@@H](Cc1cccnc1)C(=O)N1CCC[C@H]1C(=O)NCc1ccccc1)c1ccc(Cl)c(Cl)c1 the results were TAAR1 antagonist -1.7 and TAAR1 agonist -0.6.
CCC(C)n1c(SCc2ccc([N+](=O)[O-])cc2)nc2ccsc2c1=O (centres undefined) was read as TAAR1 antagonist 34.1, OX1R antag-1 -16.6, CHO parental Ca -26.5, OX1R antag-2 22.8, GPR7 antagonist 25.3*, TAAR1 agonist 4.9, GPR7 antag conf 22.9 and MCHR1 antagonist 43.9*.
Screening O=[N+]([O-])c1cccnc1S(=O)(=O)c1ccccc1 returned TAAR1 antagonist -0.6, OX1R antag-1 10.2, CHO parental Ca 20.8, OX1R antag-2 34.5, GPR7 antagonist 12.1 and TAAR1 agonist 0.3.
For CCOC(=O)C1CCN(C(=O)c2ccc3c(c2)NC(=O)/C(=C\c2ccc(C)cc2)S3)CC1 the results were TAAR1 antagonist -7.0, OX1R antag-1 -33.5, CHO parental Ca -38.0, OX1R antag-2 7.4, GPR7 antagonist 33.5*, TAAR1 agonist 3.7, GPR7 antag conf 21.7 and MCHR1 antagonist 45.9*.
`O=C(Nc1ccccc1O)c1ccc2c(c1)C(=O)N(c1ccccc1)C2=O` gave TAAR1 antagonist -17.2, GPR7 antagonist 12.7 and TAAR1 agonist 2.9.
For O=C(Cn1ccc(=O)[nH]c1=O)Nc1nccs1 the results were TAAR1 antagonist -7.3 and TAAR1 agonist 2.0.
For COc1ccc(/C=C2\SC(=S)N(CCCCCC(=O)Nc3cc(C)on3)C2=O)cc1OC the results were TAAR1 antagonist -19.1, OX1R antag-1 -20.7, CHO parental Ca -10.9, OX1R antag-2 0.9, GPR7 antagonist -9.5 and TAAR1 agonist 0.2.
Screening COC(=O)c1cc(S(=O)(=O)N2CCN(c3ccc([N+](=O)[O-])cc3)CC2)c[nH]1 returned TAAR1 antagonist -12.3, OX1R antag-1 -5.8, CHO parental Ca -10.0, OX1R antag-2 12.1, GPR7 antagonist 32.4*, TAAR1 agonist 11.2, GPR7 antag conf 9.4 and MCHR1 antagonist 1.1.
For CC1CCN(c2ccc3nnc(CCC(=O)Nc4ccc(F)c(F)c4)n3n2)CC1 the results were TAAR1 antagonist -26.2, OX1R antag-1 -28.2, CHO parental Ca -19.0, OX1R antag-2 14.9, GPR7 antagonist 28.2*, TAAR1 agonist -2.4, GPR7 antag conf 37.4* and MCHR1 antagonist 40.5*.
`COc1ccc(NC(=O)C(OC(=O)c2cnccn2)c2ccccc2)cc1Cl` (centres undefined) gave TAAR1 antagonist -24.1, OX1R antag-1 -12.4, CHO parental Ca -11.3, OX1R antag-2 23.5, GPR7 antagonist 31.6*, TAAR1 agonist 1.9, GPR7 antag conf 18.8 and MCHR1 antagonist 20.0.
`Cc1cc(C)n(CCNC(=O)c2cc(COc3ccc4ncccc4c3)on2)n1` gave TAAR1 antagonist -10.0, OX1R antag-1 -18.3, CHO parental Ca 11.2, OX1R antag-2 24.4, GPR7 antagonist -9.3 and TAAR1 agonist 6.0.
Screening CC(NC(=O)Cc1cccc(C(F)(F)F)c1)c1ccc(F)cc1 (centres undefined) returned TAAR1 antagonist 4.6, OX1R antag-1 -18.9, CHO parental Ca -5.4, OX1R antag-2 11.3, GPR7 antagonist 26.5*, TAAR1 agonist 4.6, GPR7 antag conf 7.2 and MCHR1 antagonist 14.6.
Screening COc1cccc(O)c1CN1CCC(C(=O)Nc2ccc(Oc3cccnc3)cc2)CC1 returned TAAR1 antagonist 6.5, OX1R antag-1 -10.3, CHO parental Ca -0.3, OX1R antag-2 20.0, GPR7 antagonist 3.5 and TAAR1 agonist 6.6.
Screening COc1ccc(NC(=O)/C(Cl)=C(/Cl)S(=O)Cc2ccc(Cl)cc2)cn1 (centres undefined) returned TAAR1 antagonist 51.7*, GPR7 antagonist 30.3*, TAAR1 agonist 5.3, GPR7 antag conf 80.5* and MCHR1 antagonist 92.6*.
CCCCn1c(SCc2cccc([N+](=O)[O-])c2)nc2ccsc2c1=O was read as TAAR1 antagonist 21.1, OX1R antag-1 -5.0, CHO parental Ca -13.9, OX1R antag-2 30.5, GPR7 antagonist 3.3 and TAAR1 agonist 2.0.
`O=[N+]([O-])c1ccc(N2CCN(c3ccc(F)cc3)CC2)nc1` gave TAAR1 antagonist -7.4, OX1R antag-1 0.7, CHO parental Ca 3.1, OX1R antag-2 2.1, GPR7 antagonist 46.9*, TAAR1 agonist 2.3, GPR7 antag conf 45.0* and MCHR1 antagonist 55.6*.
CCC(=O)Nc1ccc(C(=O)Nc2ccc3c(c2)OCO3)cc1 was read as TAAR1 antagonist 3.5, OX1R antag-1 -3.5, CHO parental Ca -11.5, OX1R antag-2 18.1, GPR7 antagonist -13.4 and TAAR1 agonist 3.4.
Screening CCSc1nsc(NC(=O)Nc2ccc(F)cc2F)n1 returned OX1R antag-1 15.2, CHO parental Ca 73.8*, OX1R antag-2 42.6*, GPR7 antagonist 53.9*, GPR7 antag conf 51.6* and MCHR1 antagonist 55.3*.
For COc1ccc(CN2C[C@@H](CO)O[C@@H](n3cnc4c(N(C)C)ncnc43)C2)cc1 the results were TAAR1 antagonist 0.6 and TAAR1 agonist 0.1.
For C[C@H]1CN([C@@H](C)CO)C(=O)CCCn2cc(nn2)CO[C@@H]1CN(C)C(=O)c1ccc2ccn(C)c2c1 the results were TAAR1 antagonist 10.8 and TAAR1 agonist -0.1.

Screening results: PubChem, The Scripps Research Institute Molecular Screening Center
